Measured values: ChEMBL document CHEMBL1140384, “Synthesis and structure-activity relationships of suramin-derived P2Y11 receptor antagonists with nanomolar potency” (J Med Chem, 2005)

Assays:
P2X purinoceptor 4 = molecular target: T1, P2X purinoceptor 4 (Rattus norvegicus, UniProt P51577); assay: Inhibitory concentration against rat P2X purinoceptor 4 expressed in Xenopus laevis oocytes; assay type: functional, cell-based, Oocyte
T1 sequence (P51577 whole entry): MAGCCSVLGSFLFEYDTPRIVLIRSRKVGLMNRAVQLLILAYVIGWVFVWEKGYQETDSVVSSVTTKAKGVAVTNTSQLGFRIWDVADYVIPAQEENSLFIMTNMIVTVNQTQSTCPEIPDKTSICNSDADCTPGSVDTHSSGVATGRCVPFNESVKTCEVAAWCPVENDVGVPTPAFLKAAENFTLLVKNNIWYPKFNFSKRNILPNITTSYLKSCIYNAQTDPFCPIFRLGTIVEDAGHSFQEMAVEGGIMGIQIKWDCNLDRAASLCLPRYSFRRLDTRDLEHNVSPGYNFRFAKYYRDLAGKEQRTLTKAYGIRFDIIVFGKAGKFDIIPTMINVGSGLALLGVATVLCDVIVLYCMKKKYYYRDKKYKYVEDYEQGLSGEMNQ
In short: (§1)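 Two-electrode voltage clamp on Xenopus laevis oocytes expressing recombinant rat or human P2X subtypes, recording receptor-mediated currents. IC50 values came from nonlinear least-squares Hill fits to pooled concentration-inhibition data; mean ± SEM from at least three experiments.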

P2X purinoceptor 1 [1] = molecular target: P2X purinoceptor 1 (Rattus norvegicus, UniProt P47824); assay: Inhibitory concentration against rat P2X purinoceptor 1 expressed in Xenopus laevis oocytes; assay type: functional, cell-based, Oocyte; in short: as §1
Sequence of P2X purinoceptor 1 (Rattus norvegicus, UniProt P47824) (P47824 whole entry, looked up): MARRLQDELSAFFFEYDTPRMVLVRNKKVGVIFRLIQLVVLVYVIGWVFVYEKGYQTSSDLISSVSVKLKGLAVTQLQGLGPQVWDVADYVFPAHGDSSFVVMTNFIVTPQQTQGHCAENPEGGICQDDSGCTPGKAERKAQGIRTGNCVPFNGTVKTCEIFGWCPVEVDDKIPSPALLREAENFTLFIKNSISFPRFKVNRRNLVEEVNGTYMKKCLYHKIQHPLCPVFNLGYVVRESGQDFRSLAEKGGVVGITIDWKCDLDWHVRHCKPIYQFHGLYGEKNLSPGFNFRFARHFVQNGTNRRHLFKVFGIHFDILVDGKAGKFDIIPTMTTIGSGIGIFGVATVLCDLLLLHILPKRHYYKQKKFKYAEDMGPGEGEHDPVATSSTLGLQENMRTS

P2X purinoceptor 1 [2] = molecular target: T2, P2X purinoceptor 1 (Homo sapiens, UniProt P51575); assay: Inhibitory concentration against human P2X purinoceptor 1 expressed in Xenopus laevis oocytes; assay type: functional, cell-based, Oocyte; in short: as §1
T2 sequence (P51575 whole entry): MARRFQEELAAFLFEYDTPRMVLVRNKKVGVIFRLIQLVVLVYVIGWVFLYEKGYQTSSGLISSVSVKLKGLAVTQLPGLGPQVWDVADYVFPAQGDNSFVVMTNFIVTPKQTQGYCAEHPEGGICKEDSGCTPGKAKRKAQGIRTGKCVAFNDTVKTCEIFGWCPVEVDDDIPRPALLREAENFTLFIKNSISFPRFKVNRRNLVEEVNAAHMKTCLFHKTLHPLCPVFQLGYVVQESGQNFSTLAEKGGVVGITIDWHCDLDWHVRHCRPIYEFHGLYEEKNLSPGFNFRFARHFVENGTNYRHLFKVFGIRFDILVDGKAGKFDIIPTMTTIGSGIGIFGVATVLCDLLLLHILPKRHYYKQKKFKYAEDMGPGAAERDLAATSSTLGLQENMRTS

P2X purinoceptor 3 = molecular target: T3, P2X purinoceptor 3 (Homo sapiens, UniProt P56373); assay: Inhibitory concentration against human P2X purinoceptor 3 expressed in Xenopus laevis oocytes; assay type: functional, cell-based, Oocyte; in short: as §1
T3 sequence (P56373 whole entry): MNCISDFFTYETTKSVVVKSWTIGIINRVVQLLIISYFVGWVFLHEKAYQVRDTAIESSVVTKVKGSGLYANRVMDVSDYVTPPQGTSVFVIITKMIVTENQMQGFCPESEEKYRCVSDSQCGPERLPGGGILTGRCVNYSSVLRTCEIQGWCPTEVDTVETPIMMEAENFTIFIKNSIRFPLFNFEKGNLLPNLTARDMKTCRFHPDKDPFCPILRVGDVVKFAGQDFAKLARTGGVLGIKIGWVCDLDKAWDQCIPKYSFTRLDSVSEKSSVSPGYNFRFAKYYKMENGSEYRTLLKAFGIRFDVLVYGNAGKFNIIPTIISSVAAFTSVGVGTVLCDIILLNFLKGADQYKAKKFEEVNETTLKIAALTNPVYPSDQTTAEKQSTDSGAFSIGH

P2X purinoceptor 7 = molecular target: T4, P2X purinoceptor 7 (Rattus norvegicus, UniProt Q64663); assay: Inhibitory concentration against rat P2X purinoceptor 7 expressed in Xenopus laevis oocytes; assay type: functional, cell-based, Oocyte; in short: as §1
T4 sequence (Q64663 whole entry): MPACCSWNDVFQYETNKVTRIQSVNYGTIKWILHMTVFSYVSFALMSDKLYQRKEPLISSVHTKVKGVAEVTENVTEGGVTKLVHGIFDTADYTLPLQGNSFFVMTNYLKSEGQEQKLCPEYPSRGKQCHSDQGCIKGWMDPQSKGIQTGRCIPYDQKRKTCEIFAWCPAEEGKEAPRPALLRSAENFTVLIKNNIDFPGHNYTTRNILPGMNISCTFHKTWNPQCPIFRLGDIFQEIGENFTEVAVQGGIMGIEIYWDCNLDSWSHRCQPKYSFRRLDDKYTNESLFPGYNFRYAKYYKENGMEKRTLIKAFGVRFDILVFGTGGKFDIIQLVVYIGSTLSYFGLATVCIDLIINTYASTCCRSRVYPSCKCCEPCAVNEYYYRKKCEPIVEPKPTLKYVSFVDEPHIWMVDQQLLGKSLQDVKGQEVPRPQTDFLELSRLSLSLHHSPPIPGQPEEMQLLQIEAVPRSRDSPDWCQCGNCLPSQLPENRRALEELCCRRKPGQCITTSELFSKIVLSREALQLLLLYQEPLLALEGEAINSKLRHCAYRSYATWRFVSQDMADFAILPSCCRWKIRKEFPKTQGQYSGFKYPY

P2Y purinoceptor 2 = P2Y purinoceptor 2 (Homo sapiens, UniProt P41231); assay: Percent inhibition of agonist-induced calcium mobilization at P2Y purinoceptor 2 recombinantly expressed in human HEK293 cells at 100 uM dose; assay type: functional, cell-based; settings: in the assay text read “native in” for “recombinantly expressed in”
Sequence of P2Y purinoceptor 2 (P41231 whole entry): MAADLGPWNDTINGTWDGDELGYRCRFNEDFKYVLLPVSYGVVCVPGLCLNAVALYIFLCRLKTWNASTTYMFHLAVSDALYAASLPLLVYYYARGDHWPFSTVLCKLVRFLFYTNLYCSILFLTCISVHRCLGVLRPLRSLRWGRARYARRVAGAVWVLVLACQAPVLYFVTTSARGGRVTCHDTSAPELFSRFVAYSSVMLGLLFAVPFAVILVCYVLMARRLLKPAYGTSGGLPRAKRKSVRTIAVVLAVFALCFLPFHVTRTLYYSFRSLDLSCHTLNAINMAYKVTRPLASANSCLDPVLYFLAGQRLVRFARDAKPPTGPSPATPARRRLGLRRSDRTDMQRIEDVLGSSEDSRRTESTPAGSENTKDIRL
In short: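 Single 100 µM antagonist dose, preincubated 30 min at 37 °C, in a Ca2+ fluorescence assay (Oregon Green 488 BAPTA-1/AM). Agonists: 31.6 nM 2-MeSADP for native P2Y1 and 3.16 µM UTP for native P2Y2, both in HEK293 cells; 1 µM ATPγS for recombinant P2Y11 in 1321N1 cells. Response expressed as % of agonist control; mean ± SEM, n ≥ 3.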

P2X purinoceptor 2 = molecular target: T5, P2X purinoceptor 2 (Rattus norvegicus, UniProt P49653); assay: Inhibitory concentration against rat P2X purinoceptor 2 expressed in Xenopus laevis oocytes; assay type: functional, cell-based, Oocyte; in short: as §1
T5 sequence (P49653 whole entry): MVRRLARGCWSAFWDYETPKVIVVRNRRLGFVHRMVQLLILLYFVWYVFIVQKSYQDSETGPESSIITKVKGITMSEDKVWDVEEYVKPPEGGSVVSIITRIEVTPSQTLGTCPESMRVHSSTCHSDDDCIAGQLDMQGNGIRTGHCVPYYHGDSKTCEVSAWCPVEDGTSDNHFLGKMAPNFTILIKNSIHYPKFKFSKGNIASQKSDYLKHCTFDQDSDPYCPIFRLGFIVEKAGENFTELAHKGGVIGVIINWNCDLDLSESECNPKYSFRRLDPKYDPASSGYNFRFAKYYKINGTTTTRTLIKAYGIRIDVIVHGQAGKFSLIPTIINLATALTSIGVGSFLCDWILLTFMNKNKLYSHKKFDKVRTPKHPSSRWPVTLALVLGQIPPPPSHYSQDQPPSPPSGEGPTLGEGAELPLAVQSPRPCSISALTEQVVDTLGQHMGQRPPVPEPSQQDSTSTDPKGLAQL

IC50 (P2X purinoceptor 4): > 1000 nM
IC50 (P2X purinoceptor 1 [1]): 81.3 nM
IC50 (P2X purinoceptor 1 [2]): 63.1 nM
IC50 (P2X purinoceptor 3): 355 nM
IC50 (P2X purinoceptor 7): > 3160 nM
inhibition (P2Y purinoceptor 2): 42.8%
IC50 (P2X purinoceptor 2): 138 nM
Structure (SMILES): O=C(Nc1cccc(C(=O)Nc2cc(C(=O)Nc3ccc(S(=O)(=O)O)c4cc(S(=O)(=O)O)cc(S(=O)(=O)O)c34)ccc2F)c1)Nc1cccc(C(=O)Nc2cc(C(=O)Nc3ccc(S(=O)(=O)O)c4cc(S(=O)(=O)O)cc(S(=O)(=O)O)c34)ccc2F)c1
